Published values from different studies.
Lines come from different studies, so protocols differ.
Sterol carrier protein 2: Sterol carrier protein 2 (Aedes aegypti, UniProt Q86PR3)
Adora2a: Adenosine receptor A2a (Adora2a, Rattus norvegicus, UniProt P30543)

| target | read-out | action | technique | notes | quantity | result | SMILES |
| --- | --- | --- | --- | --- | --- | --- | --- |
| Sterol carrier protein 2 | ligand displacement |  | fluorescence |  | EC50 | 2380 nM | O=C(/C=C/c1ccc(O)cc1)/C=C/c1ccc(O)cc1 |
| BDNF/NT-3 growth factors receptor (NTRK2, Homo sapiens, UniProt Q16620) | binding |  | competition with immobilised ligand |  | Kd | 4.5 nM | Cc1cnc(-c2ccc(-c3ccc(NC(=O)Nc4c(F)cc(F)cc4F)cc3F)c3c2C(=O)NC3)[nH]1 |
| Adora2a | ligand displacement |  | radioligand | cell membranes | Ki | 2380 nM | CCCCCC(C)N1CCCn2c1nc1c2c(=O)n(C)c(=O)n1C (centres unmarked) |
| Mitogen-activated protein kinase kinase kinase 20, non-phosphorylated (MAP3K20, Homo sapiens, UniProt Q9NYL2) | binding |  | ITC |  | Kd | 29 nM | CCCS(=O)(=O)Nc1ccc(F)c(C(=O)c2c[nH]c3ncc(-c4ccc(Cl)cc4)cc23)c1F |
| Metabotropic glutamate receptor 4 (Grm4, Rattus norvegicus, UniProt P31423) | ion flux | agonist |  |  | EC50 | 7900 nM | N[C@@H](CCC(=O)O)C(=O)O |
| SHC-transforming protein 1 (Homo sapiens, UniProt P29353) | binding |  | fluorescence |  | Kd | 4100 nM | CCCCCCCCCCCCCCCC(=O)OC[C@H](COP(=O)(O)OC1[C@H](O)[C@H](O)C(OP(=O)(O)O)[C@H](O)[C@H]1O)OC(=O)CCCCCCCCCCCCCCC (some centres unmarked) |
| Mitogen-activated protein kinase kinase kinase 9 (MAP3K9, Homo sapiens, UniProt P80192) | binding |  | competition with immobilised ligand |  | Kd | 54 nM | Cc1cc(Nc2cc3ncccc3c(N[C@@H]3C[C@H]4CC[C@@H](C3)N4CCC#N)n2)n[nH]1 |
| E3 ubiquitin-protein ligase NEDD4 (Homo sapiens, UniProt P46934) | cell-free assay |  |  | lysate | Kd | 18400 nM | CCCN1CCN(c2ccc(-c3cncc(Cl)c3N3CCC4(CCNC4=O)CC3)cc2)CC1 |
| Sterol carrier protein 2 | ligand displacement |  | fluorescence |  | EC50 | 62900 nM | O=C1/C(=C/c2ccco2)CCC/C1=C\c1ccco1 |
| Adora2a | ligand displacement |  | radioligand | cell membranes | Ki | > 25000 nM | C=CN1CCCn2c1nc1c2c(=O)n(C)c(=O)n1C |
| Calcium/calmodulin-dependent protein kinase type II subunit delta (CAMK2D, Homo sapiens, UniProt Q13557) | enzyme activity | inhibitor |  |  | IC50 | 1600 nM | CN1CCN(c2ccc(Nc3ncc4cc(C#N)c(=O)n(C5CCCC5)c4n3)cc2)CC1 |
